Data taken from publication PMC5532717 (ACS Central Science, 2017).

Columns and labels:
[1] = molecular target: T1, GANAB (Homo sapiens, UniProt Q14697); test: Competitive ABPP against probe 13 in fibroblast lysates, pH 7; type: biochemical; details: pH 7, preincubation 15, 30 or 60 min
T1 sequence (Q14697 29-944): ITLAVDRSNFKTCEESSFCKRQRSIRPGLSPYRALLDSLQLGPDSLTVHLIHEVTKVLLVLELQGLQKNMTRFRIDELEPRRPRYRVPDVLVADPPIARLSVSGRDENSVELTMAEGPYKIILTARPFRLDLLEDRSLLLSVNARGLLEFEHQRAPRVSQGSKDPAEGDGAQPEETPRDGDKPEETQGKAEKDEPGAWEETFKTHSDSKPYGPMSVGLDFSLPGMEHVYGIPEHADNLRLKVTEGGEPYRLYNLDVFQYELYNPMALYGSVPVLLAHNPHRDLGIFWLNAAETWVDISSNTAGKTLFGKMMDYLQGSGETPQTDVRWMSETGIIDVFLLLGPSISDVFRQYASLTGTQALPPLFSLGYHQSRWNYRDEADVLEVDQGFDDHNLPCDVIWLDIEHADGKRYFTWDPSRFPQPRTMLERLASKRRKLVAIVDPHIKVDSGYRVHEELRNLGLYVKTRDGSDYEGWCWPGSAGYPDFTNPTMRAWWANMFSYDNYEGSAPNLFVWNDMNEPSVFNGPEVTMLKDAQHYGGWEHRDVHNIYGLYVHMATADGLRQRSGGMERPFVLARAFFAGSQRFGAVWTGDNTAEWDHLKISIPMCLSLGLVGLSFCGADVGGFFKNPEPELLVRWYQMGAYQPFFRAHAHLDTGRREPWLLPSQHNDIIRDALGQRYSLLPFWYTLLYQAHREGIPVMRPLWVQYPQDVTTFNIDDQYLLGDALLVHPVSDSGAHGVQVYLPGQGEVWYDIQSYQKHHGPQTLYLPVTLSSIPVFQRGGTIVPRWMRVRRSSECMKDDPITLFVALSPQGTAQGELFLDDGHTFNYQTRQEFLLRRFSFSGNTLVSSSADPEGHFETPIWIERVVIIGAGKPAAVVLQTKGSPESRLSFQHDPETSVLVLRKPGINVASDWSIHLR
T1 sequence (P14314 15-528 partner): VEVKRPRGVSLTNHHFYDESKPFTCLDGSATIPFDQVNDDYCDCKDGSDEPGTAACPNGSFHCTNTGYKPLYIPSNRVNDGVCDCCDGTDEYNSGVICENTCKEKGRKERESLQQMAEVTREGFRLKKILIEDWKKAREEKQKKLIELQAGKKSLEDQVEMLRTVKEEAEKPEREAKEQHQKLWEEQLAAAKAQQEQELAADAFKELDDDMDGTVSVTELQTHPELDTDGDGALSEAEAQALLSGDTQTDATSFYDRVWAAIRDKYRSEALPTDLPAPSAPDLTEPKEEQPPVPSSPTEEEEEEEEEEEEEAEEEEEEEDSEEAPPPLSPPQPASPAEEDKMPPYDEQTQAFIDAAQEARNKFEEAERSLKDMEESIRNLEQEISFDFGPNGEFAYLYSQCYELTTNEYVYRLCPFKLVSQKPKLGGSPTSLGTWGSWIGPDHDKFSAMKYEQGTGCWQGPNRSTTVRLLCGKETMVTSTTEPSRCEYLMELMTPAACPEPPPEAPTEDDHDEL
Outline: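 Human normal dermal fibroblast homogenate (17.6 μg total protein) in 150 mM McIlvaine buffer for 5 min on ice, at pH 4 for GAA and pH 7 for GANAB. Exposed to test compound for 15, 30 or 60 min at 37 °C, then labeled with Cy5 aziridine probe 13 for 30 min at 37 °C. Denatured at 98 °C, 10% SDS–PAGE, Cy5 in-gel fluorescence scan.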

[2] = molecular target: T2, lactase-phlorizin hydrolase (LPH) (Mus musculus, UniProt F8VPT3); test: Competitive ABPP against probe 13 in mouse gastrointestinal lysate; type: biochemical; details: mouse intestine lysate, 1 h at 37 °C
T2 sequence (F8VPT3 869-1931 limits assumed): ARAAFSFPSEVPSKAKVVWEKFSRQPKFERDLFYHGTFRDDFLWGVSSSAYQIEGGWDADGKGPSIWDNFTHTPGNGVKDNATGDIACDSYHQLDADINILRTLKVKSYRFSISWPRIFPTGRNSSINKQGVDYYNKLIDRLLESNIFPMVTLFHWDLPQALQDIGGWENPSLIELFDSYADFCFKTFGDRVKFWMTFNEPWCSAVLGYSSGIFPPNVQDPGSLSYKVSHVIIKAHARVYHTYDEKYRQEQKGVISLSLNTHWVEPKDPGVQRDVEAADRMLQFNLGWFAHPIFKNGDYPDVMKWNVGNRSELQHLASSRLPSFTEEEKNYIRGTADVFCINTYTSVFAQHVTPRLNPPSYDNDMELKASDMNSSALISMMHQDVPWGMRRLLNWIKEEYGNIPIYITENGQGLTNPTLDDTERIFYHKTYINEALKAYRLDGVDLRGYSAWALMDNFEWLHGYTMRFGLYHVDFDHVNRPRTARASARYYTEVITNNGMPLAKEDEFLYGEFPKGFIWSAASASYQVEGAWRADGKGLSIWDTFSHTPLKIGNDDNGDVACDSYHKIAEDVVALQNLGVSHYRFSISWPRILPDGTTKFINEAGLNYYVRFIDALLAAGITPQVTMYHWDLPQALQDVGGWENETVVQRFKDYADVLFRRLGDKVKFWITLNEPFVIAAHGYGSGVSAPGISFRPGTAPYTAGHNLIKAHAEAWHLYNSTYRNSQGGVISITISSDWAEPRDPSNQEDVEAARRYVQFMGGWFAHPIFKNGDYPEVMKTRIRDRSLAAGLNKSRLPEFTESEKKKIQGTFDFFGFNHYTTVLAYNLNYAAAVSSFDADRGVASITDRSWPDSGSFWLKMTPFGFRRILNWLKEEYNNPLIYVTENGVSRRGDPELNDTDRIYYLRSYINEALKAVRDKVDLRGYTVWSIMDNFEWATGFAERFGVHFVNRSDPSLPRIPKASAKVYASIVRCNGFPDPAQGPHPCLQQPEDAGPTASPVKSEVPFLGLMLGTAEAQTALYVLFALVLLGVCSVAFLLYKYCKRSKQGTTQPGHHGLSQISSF
Outline: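 Mixed mouse duodenum, jejunum and ileum homogenates were made in 25 mM potassium phosphate pH 6.5 with protease inhibitors (40 μg protein). Held 5 min on ice in McIlvaine buffer pH 4 or 7. Incubated 1 h at 37 °C with test compound (final 150 to 0.005 μM, plus 0), then probe 13 for 30 min at 37 °C. Boiled in Laemmli buffer, 10% SDS–PAGE, Cy5 fluorescence scan.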

`O=S1(=O)O[C@@H]2[C@H](O)[C@@H](O)[C@H](O)[C@@H](CO)[C@@H]2O1` [Compound 5, 1,6-epi-cyclophellitol cyclosulfate] was tested. Which “inhibition of probe 13 labeling of GANAB” value [1] did it give?
Its value is “time dependent inhibition”.

What about the “competition of off-target probe 13 labeling of LPH” value [2] of the same compound?
Its value is “not outcompeted”.
